Data set [1] has as its target T1, Inhibitor of nuclear factor kappa-B kinase subunit beta (Homo sapiens, UniProt O14920).
T1 sequence (O14920 whole entry): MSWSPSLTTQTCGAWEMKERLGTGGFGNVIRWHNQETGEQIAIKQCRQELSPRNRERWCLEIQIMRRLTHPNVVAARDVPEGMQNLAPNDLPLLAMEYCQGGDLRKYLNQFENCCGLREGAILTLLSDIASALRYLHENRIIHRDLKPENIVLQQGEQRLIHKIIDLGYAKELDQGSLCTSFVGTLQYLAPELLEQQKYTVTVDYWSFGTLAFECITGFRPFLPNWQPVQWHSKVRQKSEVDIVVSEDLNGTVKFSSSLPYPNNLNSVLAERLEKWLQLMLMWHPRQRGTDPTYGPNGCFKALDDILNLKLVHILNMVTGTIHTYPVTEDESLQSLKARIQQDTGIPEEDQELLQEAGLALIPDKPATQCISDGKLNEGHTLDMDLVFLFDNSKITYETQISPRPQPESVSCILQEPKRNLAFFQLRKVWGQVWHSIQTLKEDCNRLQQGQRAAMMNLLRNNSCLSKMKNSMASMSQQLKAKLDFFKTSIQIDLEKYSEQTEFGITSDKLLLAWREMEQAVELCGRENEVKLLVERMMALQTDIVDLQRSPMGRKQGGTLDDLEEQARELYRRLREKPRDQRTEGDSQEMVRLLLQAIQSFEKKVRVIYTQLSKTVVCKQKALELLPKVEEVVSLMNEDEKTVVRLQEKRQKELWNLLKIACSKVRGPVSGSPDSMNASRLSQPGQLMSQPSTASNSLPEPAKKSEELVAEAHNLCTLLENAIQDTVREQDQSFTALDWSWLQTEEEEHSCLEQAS
Description: Inhibition of recombinant human full-length N-terminal GST-fused/His6-tagged IKKbeta (M1 to S756 residues) expressed in Sf9 insect cells using ERLLDDRHDSGLDSMKDEE peptide as substrate measured after 60 mins by ADP-Glo kinase assay. A general note: ADP-Glo turns the ADP formed in a reaction into a luminescent signal.

Data set [2] addresses T2, Inhibitor of nuclear factor kappa-B kinase subunit epsilon (Homo sapiens, UniProt Q14164).
T2 sequence (Q14164 whole entry): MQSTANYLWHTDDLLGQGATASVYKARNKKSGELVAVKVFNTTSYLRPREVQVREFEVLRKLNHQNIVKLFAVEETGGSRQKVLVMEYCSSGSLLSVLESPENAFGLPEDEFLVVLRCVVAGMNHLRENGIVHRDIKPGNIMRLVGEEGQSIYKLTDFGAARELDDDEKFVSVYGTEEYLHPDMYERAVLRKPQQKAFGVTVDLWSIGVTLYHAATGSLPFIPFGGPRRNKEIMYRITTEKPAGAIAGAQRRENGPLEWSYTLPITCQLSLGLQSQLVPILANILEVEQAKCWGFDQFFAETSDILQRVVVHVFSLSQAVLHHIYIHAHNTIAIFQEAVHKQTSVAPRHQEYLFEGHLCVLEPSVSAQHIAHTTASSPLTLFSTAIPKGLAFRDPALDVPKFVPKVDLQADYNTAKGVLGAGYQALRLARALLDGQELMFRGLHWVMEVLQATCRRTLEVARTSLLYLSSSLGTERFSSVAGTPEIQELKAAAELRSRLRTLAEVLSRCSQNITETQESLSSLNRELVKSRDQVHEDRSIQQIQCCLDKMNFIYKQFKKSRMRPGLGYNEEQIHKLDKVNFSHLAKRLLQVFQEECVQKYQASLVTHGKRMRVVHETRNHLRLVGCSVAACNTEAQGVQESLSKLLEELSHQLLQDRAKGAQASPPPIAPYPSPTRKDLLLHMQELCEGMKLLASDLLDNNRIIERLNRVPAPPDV
In words: Inhibition of recombinant human full-length N-terminal GST-fused/His6-tagged IKKepsilon (M1 to V716 residues) expressed in Sf9 insect cells using ERLLDDRHDSGLDSMKDEE peptide as substrate measured after 60 mins by ADP-Glo kinase assay.

In data set [3] the target is T3, Mitogen-activated protein kinase kinase kinase 14 (Homo sapiens, UniProt Q99558). In words: Inhibition of recombinant human full-length N-terminal GST-fused/His6-tagged NIK (M1 to P947 residues) expressed in Sf9 insect cells using AKDVDQGSLCTSFVGTLQY peptide as substrate measured after 60 mins by ADP-Glo kinase assay.
Target sequence in this assay (Q99558 whole entry, the tested form may be a part): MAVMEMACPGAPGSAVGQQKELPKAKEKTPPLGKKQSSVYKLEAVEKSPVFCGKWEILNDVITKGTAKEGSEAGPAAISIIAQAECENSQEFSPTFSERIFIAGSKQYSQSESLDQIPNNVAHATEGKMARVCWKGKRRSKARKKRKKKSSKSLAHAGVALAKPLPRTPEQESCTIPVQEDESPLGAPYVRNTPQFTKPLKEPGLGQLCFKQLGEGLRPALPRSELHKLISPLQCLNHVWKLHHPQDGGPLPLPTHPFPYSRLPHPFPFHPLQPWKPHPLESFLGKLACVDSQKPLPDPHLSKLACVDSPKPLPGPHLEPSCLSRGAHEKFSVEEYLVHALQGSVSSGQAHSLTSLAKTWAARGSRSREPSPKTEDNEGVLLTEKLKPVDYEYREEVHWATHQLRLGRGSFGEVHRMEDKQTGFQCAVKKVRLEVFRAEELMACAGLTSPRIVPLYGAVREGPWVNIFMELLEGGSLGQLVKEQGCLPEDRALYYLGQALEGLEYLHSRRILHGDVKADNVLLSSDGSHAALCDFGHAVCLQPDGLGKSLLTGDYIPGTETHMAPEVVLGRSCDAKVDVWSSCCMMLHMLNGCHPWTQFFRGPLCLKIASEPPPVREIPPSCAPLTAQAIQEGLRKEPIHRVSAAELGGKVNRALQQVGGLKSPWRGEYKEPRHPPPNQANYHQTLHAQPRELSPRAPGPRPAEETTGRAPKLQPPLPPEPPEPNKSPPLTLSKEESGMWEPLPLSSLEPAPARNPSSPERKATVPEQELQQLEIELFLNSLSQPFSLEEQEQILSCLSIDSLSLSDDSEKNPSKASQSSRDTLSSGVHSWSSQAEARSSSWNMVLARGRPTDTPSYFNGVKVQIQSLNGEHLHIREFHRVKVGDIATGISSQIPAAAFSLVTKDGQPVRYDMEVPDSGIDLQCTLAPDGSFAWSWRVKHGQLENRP
In data set [4] the target is T4, Inhibitor of nuclear factor kappa-B kinase subunit alpha (Homo sapiens, UniProt O15111).
T4 sequence (O15111 whole entry): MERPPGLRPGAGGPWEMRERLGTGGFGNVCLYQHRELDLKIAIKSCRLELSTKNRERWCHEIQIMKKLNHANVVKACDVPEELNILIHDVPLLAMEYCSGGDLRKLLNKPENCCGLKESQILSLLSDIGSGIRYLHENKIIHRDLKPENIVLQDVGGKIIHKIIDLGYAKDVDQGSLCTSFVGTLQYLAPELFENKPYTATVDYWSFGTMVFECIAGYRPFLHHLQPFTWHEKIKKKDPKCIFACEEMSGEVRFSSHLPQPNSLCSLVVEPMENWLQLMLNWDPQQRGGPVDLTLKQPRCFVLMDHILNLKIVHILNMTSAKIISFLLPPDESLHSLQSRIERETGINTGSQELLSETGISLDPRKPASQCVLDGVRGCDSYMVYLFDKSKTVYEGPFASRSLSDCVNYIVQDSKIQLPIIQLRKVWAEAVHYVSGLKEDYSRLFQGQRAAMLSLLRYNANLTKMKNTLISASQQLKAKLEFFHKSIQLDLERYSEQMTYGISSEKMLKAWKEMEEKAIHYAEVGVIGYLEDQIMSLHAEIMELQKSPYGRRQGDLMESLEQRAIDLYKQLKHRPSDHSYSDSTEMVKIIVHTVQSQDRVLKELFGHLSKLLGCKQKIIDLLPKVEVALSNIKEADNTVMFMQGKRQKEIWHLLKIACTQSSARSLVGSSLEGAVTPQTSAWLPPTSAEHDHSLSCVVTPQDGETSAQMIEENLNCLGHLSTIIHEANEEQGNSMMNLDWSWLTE
In words: Inhibition of recombinant full length human His-tagged IKKalpha expressed in baculovirus expression system using ERLLDDRHDSGLDSMKDEE peptide as substrate measured after 60 mins by ADP-Glo kinase assay. Summed up: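 Recombinant human IKKα, peptide substrate 100 µM, enzyme 8 ng/µL, ATP 1 µM in Tris-HCl pH 7.5 buffer with MgCl2, MnCl2, DTT, Na3VO4, BSA; 25°C, 60 min; ADP-Glo luminescence. Ten concentrations 0.005–100 µM; IC50 by nonlinear regression; means ± SD of three independent experiments.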

In data set [5] the target is T3, Mitogen-activated protein kinase kinase kinase 14. Description: Inhibition of NIK-induced NFkappaB activation in human EJM cells at 100 uM after 6 hrs by dual luciferase reporter gene assay relative to control. Format: cell-based. Summed up:
(§1)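 Cells were nucleofected with the pGL4.32 NF-κB-RE firefly luciferase and pGL4.74 TK-Renilla plasmids (3 µg, 10:1 ratio) and cultured for 24 h at 37 °C. Compound (10, 25, 50 or 100 µM) was then added for 6 h. Firefly luminescence was normalised to Renilla from the same sample and expressed as % of vehicle control. Means ± SD of three independent experiments.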
Target sequence in this assay (Q99558 whole entry, looked up, the tested form may be a part): as the sequence (Q99558 whole entry, the tested form may be a part) above

Data set [6] has as its system MDA-MB-231. Description: Inhibition of NFkappaB activation in human MDA-MB-231 cells at 50 uM after 6 hrs by dual luciferase reporter gene assay relative to control. The data set is classed as cell-based. The procedure, abridged: as §1
On the technique in general: Reporter assays use an easily measured gene product as a stand-in for the process of interest.

The species entered for data set [7] is Homo sapiens. In words: Inhibition of NFkappaB activation in human SKBR3 cells at 50 uM after 6 hrs by dual luciferase reporter gene assay relative to control. Format: cell-based. Summed up:
as §1

The nature of data set [8]: Cytotoxicity against human MDA-MB-231 cells assessed as cell viability at 50 uM after 6 hrs by CellTiter Glo luminescent assay relative to control. Format: cell-based. The settings on record: read-out: Activity. Summed up: (§2)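 Cells seeded at 5 x 10^3 per well and exposed for 6 h to the compound (10, 25, 50 or 100 µM) or to DMSO vehicle. Viability was read as intracellular ATP by CellTiter Glo luminescence.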
For orientation: In ATP-based viability assays light output follows the ATP content of the culture.

Data set [9] is described as follows: Cytotoxicity against human EJM cells assessed as cell viability at 100 uM after 6 hrs by CellTiter Glo luminescent assay relative to control. The data set is classed as cell-based. The settings on record: read-out: Activity. Summed up: as §2
Data set [10] can be described thus: Cytotoxicity against human SKBR3 cells assessed as cell viability at 50 uM after 6 hrs by CellTiter Glo luminescent assay relative to control. Format: cell-based, SK-BR-3. The settings on record: read-out: Activity. Summed up:
as §2

Data set [11] concerns MDA-MB-231. Description: Inhibition of NFkappaB activation in human MDA-MB-231 cells at 1 uM after 6 hrs by dual luciferase reporter gene assay relative to control. The data set is classed as cell-based.
The species entered for data set [12] is Homo sapiens. In words: Inhibition of NFkappaB activation in human SKBR3 cells at 1 uM after 6 hrs by dual luciferase reporter gene assay relative to control. Format: cell-based.
The nature of data set [13]: Cytotoxicity against human MDA-MB-231 cells assessed as cell viability at 1 uM after 6 hrs by CellTiter Glo luminescent assay relative to control. Format: cell-based. The conditions noted are these: read-out: Activity.
Data set [14] is described as follows: Cytotoxicity against human EJM cells assessed as cell viability at 1 uM after 6 hrs by CellTiter Glo luminescent assay relative to control. The data set is classed as cell-based. The conditions noted are these: read-out: Activity.
A short description of data set [15]: Cytotoxicity against human SKBR3 cells assessed as cell viability at 1 uM after 6 hrs by CellTiter Glo luminescent assay relative to control. Format: cell-based, SK-BR-3. The settings on record: read-out: Activity.

Some results are limits rather than exact numbers.

For `Cc1nn(C(=O)C2CC2)c(N)c1-c1ccc(Cl)c(Cl)c1`, the half-maximal inhibitory concentration (IC50) in [1] is > 100 µM; in data set [2] it was > 100 µM; in data set [3] it was 24.3 µM; in data set [4] it was > 100 µM. In addition, the figures for the inhibition (in [5]; with MDA-MB-231 [6]; in the data set filed under Homo sapiens [7]) were 68.9%, 5.8% and 3.66%, respectively. The viability at 6 h, 50 µM in [8] and in [10] was ≥ 80% throughout. In addition, the viability at 6 h, 100 µM in data set [9] was ≥ 80%.
As to `COCCOc1cnc(N)nc1-c1c[nH]c2ccc(C#CC(C)(C)O)cc12`, the IC50 is > 100 µM in data set [1], > 100 µM in data set [2], 0.07 µM in data set [3] and > 100 µM in [4]. The inhibition in the data set with MDA-MB-231 [11] was found to be 7.1%; in the data set filed under Homo sapiens [12] it was 2.3%. Also, the viability at 6 h, 1 µM in data set [13], in data set [14] and in data set [15] was ≥ 80% each time.

For orientation: IC50 means the concentration that gives 50% inhibition. By inhibition is commonly meant the percentage by which the read-out fell short of the control. High values mean a strong effect, low ones a weak effect.

(Values after ChEMBL document CHEMBL4257503, “N-Acetyl-3-aminopyrazoles block the non-canonical NF-kB cascade by selectively inhibiting NIK” (Medchemcomm, 2018).)
